Screening data from PubChem BioAssay.
The list is not random: actives were taken first. Their share in the collection is about 1.6%.
STEP block = inhibitors of human striatal-enriched phosphatase STEP; recombinant STEP, OMFP fluorogenic substrate, fluorescence; inhibition, % at 20 µM; hit rate 0.25% among 360,000; P54829;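 active means inhibition at 20 µM, scaled per plate between control wells, above about 37%, limit read from the data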;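 further: 0% = DMSO with enzyme and substrate and 100% = substrate only without enzyme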
Target sequence (P54829 whole entry, looked up): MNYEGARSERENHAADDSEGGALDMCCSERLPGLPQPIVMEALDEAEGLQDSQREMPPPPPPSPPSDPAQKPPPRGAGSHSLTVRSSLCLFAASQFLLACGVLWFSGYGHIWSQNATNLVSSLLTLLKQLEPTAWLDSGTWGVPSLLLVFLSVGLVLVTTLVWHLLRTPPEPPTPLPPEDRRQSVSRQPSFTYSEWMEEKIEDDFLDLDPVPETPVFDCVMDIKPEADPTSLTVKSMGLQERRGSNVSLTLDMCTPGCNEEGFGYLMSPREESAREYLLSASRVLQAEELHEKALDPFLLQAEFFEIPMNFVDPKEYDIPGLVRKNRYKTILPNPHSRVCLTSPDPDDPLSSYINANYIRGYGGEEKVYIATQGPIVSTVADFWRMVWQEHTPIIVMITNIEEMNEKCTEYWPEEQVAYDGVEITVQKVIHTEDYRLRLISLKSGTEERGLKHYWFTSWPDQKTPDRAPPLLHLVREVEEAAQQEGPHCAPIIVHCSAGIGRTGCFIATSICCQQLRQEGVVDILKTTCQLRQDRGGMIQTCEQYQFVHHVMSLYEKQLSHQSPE
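System: STEP (striatal-enriched tyrosine phosphatase) enzyme, cell-free; medium: Bis-Tris pH 6.0 buffer with DTT, detergent; dosing: 20 µM, 1% DMSO; times: reaction 20 min, ambient temperature; detection: fluorescence, 480/540 nm; read-out basis: normalized % inhibition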
F508del corr = correctors of CFTR F508del function in bronchial epithelial cells; hit rate 0.36% among 350,000; CFBE cells, YFP halide quenching; stimulated with forskolin plus potentiator P3; % fluorescence drop versus neutral controls; activity (quench increase), % at 7.58 µM;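 active means mean added fluorescence quench of at least 8% versus neutral control, with both replicates also reaching 8%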;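 further: cells transiently co-express mutant CFTR-F508del with the halide-sensitive YFP; corrector assay measuring rescue of mutant channel to the surface after 24 h compound exposure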
LMPTP inh = LMPTP (human) inhibition. P24666. recombinant LMPTP-A, OMFP fluorogenic substrate, fluorescence intensity. inhibition, % at 20 µM. hit rate 0.22% among 360,000. AID 651560;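 active means compounds that cut the enzyme signal by at least half of the control window in the single-dose screen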;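 further: plate controls were DMSO wells with enzyme plus substrate for no effect and substrate without enzyme for full effect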
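Test system: LMPTP-A phosphatase enzyme. Amount: LMPTP-A at 0.625 nM final in the reaction. Reagent: OMFP substrate, 400 µM final. Times: 50 min at room temperature. Signal: endpoint fluorescence intensity from OMFP dephosphorylation. Read-out basis: % inhibition. Benchmarks: no-enzyme and uninhibited controls.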
Scp-1 inhibitor = inhibitors of human Scp-1 phosphatase. Q9GZU7. Recombinant Scp1, phosphopeptide, malachite green phosphate absorbance. inhibition, % at 20 µM. AID 493091. hit rate 0.88% among 340,000;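 active means inhibition above about 50% at 20 µM, limit read from the data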;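 further: plate controls were DMSO wells with enzyme for no effect and wells lacking enzyme for full effect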
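Material: truncated SCP-1 phosphatase (76-261aa) / Buffer or medium: 50 mM Tris acetate pH 5.5, 0.005% Tween-20, 10 mM MgCl2 / Compound dosing: one concentration, 20 µM, with 1.0% DMSO / Incubation: 45 min room-temperature reaction, 5 min colour, 30 min stabiliser / Detection: colorimetric free-phosphate detection, absorbance 630 nm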
SUMO1 PPI mod = SUMO1-SIM interaction modulation; P63165; SUMO1 binding to a labelled peptide, TR-FRET, 1 h; inhibition, % at 20 µM; AID 602429; hit rate 0.33% among 360,000; in the data active means inhibition above about 37%
Target sequence (P63165 whole entry, looked up): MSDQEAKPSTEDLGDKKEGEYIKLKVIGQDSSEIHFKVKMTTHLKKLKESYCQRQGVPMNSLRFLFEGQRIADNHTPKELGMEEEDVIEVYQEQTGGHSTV
DNMT1 block = blocks human DNA methyltransferase DNMT1. P26358. DNMT1 molecular beacon, Hinp1I cleavage, fluorescence. inhibition (reported as % activation of signal), % at 10 µM. hit rate 0.83% among 360,000. AID 588458; in the data active means inhibition above about 50%
The depositor's hits bear a star; . = no result given; ! = repeats disagree.

SMILES | STEP block | F508del corr | LMPTP inh | Scp-1 inhibitor | SUMO1 PPI mod | DNMT1 block
O=C(O)c1ccc2c(c1)C1C(Cl)C(Sc3ccccc3[N+](=O)[O-])CC1C(c1cccc([N+](=O)[O-])c1)N2 (centres undefined) | 6 | . | 6 | -7 | 46* | 71*
COc1ccc(C#Cc2ccc([C@@H]3[C@H](CO)N4CCCCN(C(=O)Cc5ccccc5)C[C@@H]34)cc2)cc1 | . | -1 | . | . | . | .
O=C(O)Cc1cnc[nH]1 | -3 | -1 | 0 | -9 | 3 | -5
Cc1ccc(N2C(=O)NC(=O)/C(=C/C=C/c3ccco3)C2=O)cc1 | -1 | . | 0 | 6 | 6 | 30
COC(=O)[C@@H]1[C@@H](CO)[C@@H]2Cn3c(ccc(C4=CCCCC4)c3=O)[C@H]1N2CC1CCCCC1 | . | 1 | . | . | . | .
C[C@H](CO)N1C[C@H](C)[C@H](CN(C)C(=O)Oc2cccc3ccccc23)OCc2cn(nn2)CCCC1=O | . | -2 | . | . | . | .
CC(C)C[C@@H]1COc2cccc(N3CCN(C)CC3)c2S(=O)(=O)N1 | . | 12* | -2 | . | 1 | .
O=C(Cc1cccnc1)N1CCCCN2[C@H](CO)[C@H](c3ccc(C#CC4CC4)cc3)[C@H]2C1 | . | 1 | . | . | . | .
O=C1NC(=S)NC(=O)C1=Cc1ccc(Br)s1 | 20 | -12 | 10 | 84* | 17 | 57*
CCCNC(=O)[C@@H]1[C@@H](CO)[C@@H]2Cn3c(cccc3=O)[C@@H]2N1CC | . | -1 | . | . | . | .
O=[N+]([O-])c1ccc(N2CCOCC2)c2c1no[n+]2[O-] | 7 | 12* | 10 | . | -58 | 2
COC(=O)[C@H]1[C@H](CO)[C@H]2Cn3c(ccc(-c4cccc(OC)c4)c3=O)[C@@H]1N2C(=O)c1ccccc1F | . | 1 | . | . | . | .
CCN(CC)C(=O)c1ccc2c(c1)C1C=CCC1C(C(=O)O)N2 (centres undefined) | 33 | 0 | 2 | 39 | 45* | 19
COC(=O)[C@@H]1[C@@H](CO)[C@@H]2Cn3c(ccc(-c4ccccc4)c3=O)[C@H]1N2CCc1ccccc1 | . | -3 | . | . | . | .
COc1ccc(-c2ccc(OC)c(OC)c2OC)cc1 | -3 | 12* | -2 | -4 | -2 | 4
CCOc1ccc(N2C(=O)/C(=C/c3ccco3)C(=O)NC2=S)cc1 | 100* | . | 92* | 94* | 114* | 49
CC/C=C/CC(=O)N[C@@H](c1ccccc1)[C@@H](O)C(=O)O[C@H]1C[C@@]2(O)[C@@H](OC(=O)c3ccccc3)C3[C@](C)(C(=O)[C@H](OC(C)=O)C(=C1C)C2(C)C)[C@@H](O)C[C@H]1OC[C@@]31OC(C)=O (some centres undefined) | 0 | 17* | -1 | -16 | 13 | -2
Cc1cccc(-n2c(O)c(/C=C3/C(c4ccccc4)=Nc4ccccc43)c(=O)[nH]c2=O)c1 | -2 | 12* | 1 | -16 | -8 | 2
Cc1ccc(N2C(=O)NC(=O)/C(=C/c3cnn(-c4ccc(C)cc4)c3)C2=O)cc1 | 1 | . | -1 | -8 | 5 | 2
CC12CCC3C(CCC4(O)CC(O)CCC34C=O)C1(O)CCC2C1=CC(=O)OC1 (centres undefined) | -4 | -2 | -2 | -8 | 1 | 9
O=[N+]([O-])c1cccc(C2N3CCCN23)c1 (centres undefined) | 0 | -2 | -3 | -5 | -8 | 0
COc1ccc(N=Nc2c(O)[nH]c(=S)[nH]c2=O)cc1 | 7 | 1 | 11 | -9 | -55 | -1
COc1ccc(OC)c(N2C(=O)NC(=O)/C(=C\c3ccc([N+](=O)[O-])s3)C2=O)c1 | 4 | 1 | 5 | 3 | 48* | 16
CCOP(=O)(C#Cc1ccccc1)C(O)c1ccc(Br)cc1 (centres undefined) | -1 | 10* | 1 | 1 | -4 | 1
CN1C(=O)NC(=O)/C(=C/c2ccc([N+](=O)[O-])o2)C1=O | . | 1 | . | 62* | . | .
SMILES | STEP block | F508del corr | LMPTP inh | Scp-1 inhibitor | SUMO1 PPI mod | DNMT1 block
CCC1(CC)C(=O)C=CNC1=O | 0 | 29* | -1 | 1 | 2 | 4
CCc1ccc(N2C(=O)NC(=O)/C(=C\C=C\c3ccco3)C2=O)cc1 | 1 | -4 | 4 | 11 | 12 | 138*
C/C=C/c1ccc(C2[C@@H]3CN(Cc4nccs4)C[C@H]2N3)cc1 (some centres undefined) | . | 2 | . | . | . | .
CN(C)c1ccc(-[n+]2c(-c3ccccc3)cc(-c3ccccc3)cc2-c2ccccc2)cc1 | 4 | 8.3* | 14 | 44 | -19 | 10
CN(C)[C@@H]1C(=O)C(C(N)=O)=C(O)[C@@]2(O)C(=O)C3=C(O)c4c(O)cccc4[C@@](C)(O)C3[C@H](O)C12 (some centres undefined) | 18 | -5 | 64* | 35 | 59*! | 89*!
O=C(C1CC1)N1C[C@@H]2N[C@H](C1)[C@@H]2c1ccc(-c2ccncc2)cc1 | . | -4 | . | . | . | .
Nc1ccc2ccc3cccc[n+]3c2c1 | -35 | 15* | 39 | 0 | -14 | 109*
O=[N+]([O-])c1ccc(N2CCOCC2)c2cccnc12 | -1 | 8 | 2 | -6 | -16 | 0
CC[C@H]1C=C(C(=O)N[C@@]2(C(=O)O)C[C@H]2CC)[C@H]2CCC(=O)[C@H]2C1 | . | -1 | . | . | . | .
CN(C)C1C(=O)C(C(N)=O)=C(O)C2(O)C(=O)C3=C(O)c4c(O)cccc4C(C)(O)C3CC12 (centres undefined) | 0 | . | 7 | 8 | 6 | 19
O=C1NC(=O)C(=Cc2ccc(-c3ccccc3[N+](=O)[O-])o2)C(=O)N1 | 3 | -6 | 1 | 42 | -16 | 2
COC(=O)[C@@H]1[C@@H](CO)[C@@H]2Cn3c(ccc(C4=CCCC4)c3=O)[C@H]1N2CC1CCCC1 | . | 1 | . | . | . | .
CC(=O)O[C@@]12CO[C@@H]1C[C@@H](O)[C@@]1(C)C(=O)[C@H](O)C3=C(C)[C@@H](OC(=O)[C@H](O)[C@@H](NC(=O)c4ccccc4)c4ccccc4)C[C@@](O)([C@@H](OC(=O)c4ccccc4)C12)C3(C)C (some centres undefined) | -2 | 0 | 0 | 1 | 4 | -8
O=c1[nH]c(=O)n(-c2cccc3ccccc23)c(O)c1/C=N/N1CCCCC1c1cccnc1 (centres undefined) | 1 | 8.0* | -1 | -2 | -1 | -1
